pKd: −log10 of the molar value. The source made the active and inactive calls. The calls are words filed in the database; no cut-off is given here.
Columns and labels:
[1] = biological target: AP2-associated protein kinase 1 (Homo sapiens) (UniProt Q2M2I8); experiment: Inhibition of AAK1 (unknown origin) assessed as remaining activity at 1 uM by Kinome scan method relative to control
Outline: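 Active-site-dependent competition-binding (KINOMEscan) panel of 468 kinases, test compound at 1 μM (from a 10 mM DMSO stock). Read-out is ctrl% = (test signal − positive control signal)/(negative control signal − positive control signal) × 100. DMSO is the negative control (100%) and a control compound is the positive control (0%). Lower ctrl% means tighter binding.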

[2] = biological target: BMP-2-inducible protein kinase (Homo sapiens) (UniProt Q9NSY1); experiment: Inhibition of BIKE (unknown origin) assessed as remaining activity at 1 uM by Kinome scan method relative to control
Outline: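 KINOMEscan active-site-dependent competition-binding panel of 468 kinases, compound at 1 μM from a DMSO stock. Result reported as ctrl% = (test signal − positive control signal)/(negative control signal − positive control signal) × 100. The negative control is DMSO (100%) and the positive control is a control compound (0%). Lower ctrl% means tighter binding.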

[3] = biological target: Tyrosine-protein kinase CSK (Homo sapiens) (UniProt P41240); experiment: Inhibition of CSK (unknown origin) assessed as remaining activity at 1 uM by Kinome scan method relative to control
Outline: (§1)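 Active-site-dependent competition-binding profiling (KINOMEscan) at 1 μM against a 468-kinase panel; compound supplied from a 10 mM DMSO stock. Read-out is ctrl% = (test signal − positive control signal)/(negative control signal − positive control signal) × 100. DMSO is the negative control (100%) and a control compound the positive control (0%). Lower ctrl% means tighter binding.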

[4] = biological target: Casein kinase I isoform alpha-like (Homo sapiens) (UniProt Q8N752); experiment: Inhibition of CSNK1A1L (unknown origin) assessed as remaining activity at 1 uM by Kinome scan method relative to control; outline: as §1
[5] = biological target: Casein kinase I isoform epsilon (Homo sapiens) (UniProt P49674); experiment: Inhibition of CSNK1E (unknown origin) assessed as remaining activity at 1 uM by Kinome scan method relative to control; outline: as §1
[6] = biological target: Casein kinase I isoform gamma-2 (Homo sapiens) (UniProt P78368); experiment: Inhibition of CSNK1G2 (unknown origin) assessed as remaining activity at 1 uM by Kinome scan method relative to control; outline: as §1
[7] = tested on: Epidermal growth factor receptor (Homo sapiens), P00533 [UNDEFINED MUTATION]; experiment: Inhibition of EGFR L747-S752del/P753S mutant (unknown origin) assessed as remaining activity at 1 uM by Kinome scan method relative to control
[8] = biological target: Eukaryotic translation initiation factor 2-alpha kinase 1 (Homo sapiens) (UniProt Q9BQI3); experiment: Inhibition of EIF2AK1 (unknown origin) assessed as remaining activity at 1 uM by Kinome scan method relative to control
[9] = biological target: Mitogen-activated protein kinase 6 (Homo sapiens) (UniProt Q16659); experiment: Inhibition of ERK3 (unknown origin) assessed as remaining activity at 1 uM by Kinome scan method relative to control
[10] = biological target: Homeodomain-interacting protein kinase 4 (Homo sapiens) (UniProt Q8NE63); experiment: Inhibition of HIPK4 (unknown origin) assessed as remaining activity at 1 uM by Kinome scan method relative to control
[11] = biological target: Serine/threonine-protein kinase Nek3 (Homo sapiens) (UniProt P51956); experiment: Inhibition of NEK3 (unknown origin) assessed as remaining activity at 1 uM by Kinome scan method relative to control
[12] = biological target: Serine/threonine-protein kinase Nek6 (Homo sapiens) (UniProt Q9HC98); experiment: Inhibition of NEK6 (unknown origin) assessed as remaining activity at 1 uM by Kinome scan method relative to control
[13] = biological target: Mitogen-activated protein kinase kinase kinase 14 (Homo sapiens) (UniProt Q99558); experiment: Inhibition of NIK (unknown origin) assessed as remaining activity at 1 uM by Kinome scan method relative to control
[14] = tested on: Phosphatidylinositol 4,5-bisphosphate 3-kinase catalytic subunit alpha isoform (Homo sapiens), P42336 [I800L]; experiment: Inhibition of PIK3CA I800L mutant (unknown origin) assessed as remaining activity at 1 uM by Kinome scan method relative to control
[15] = biological target: Serine/threonine-protein kinase pim-2 (Homo sapiens) (UniProt Q9P1W9); experiment: Inhibition of PIM2 (unknown origin) assessed as remaining activity at 1 uM by Kinome scan method relative to control
[16] = biological target: Receptor-interacting serine/threonine-protein kinase 2 (Homo sapiens) (UniProt O43353); experiment: Inhibition of RIPK2 (unknown origin) assessed as remaining activity at 1 uM by Kinome scan method relative to control
[17] = biological target: Serine/threonine-protein kinase Sgk2 (Homo sapiens) (UniProt Q9HBY8); experiment: Inhibition of SGK2 (unknown origin) assessed as remaining activity at 1 uM by Kinome scan method relative to control
[18] = biological target: Serine/threonine-protein kinase tousled-like 1 (Homo sapiens) (UniProt Q9UKI8); experiment: Inhibition of TLK1 (unknown origin) assessed as remaining activity at 1 uM by Kinome scan method relative to control
[19] = biological target: Activated CDC42 kinase 1 (Homo sapiens) (UniProt Q07912); experiment: Inhibition of TNK2 (unknown origin) assessed as remaining activity at 1 uM by Kinome scan method relative to control
[20] = biological target: Mitogen-activated protein kinase kinase kinase 20 (Homo sapiens) (UniProt Q9NYL2); experiment: Inhibition of ZAK (unknown origin) assessed as remaining activity at 1 uM by Kinome scan method relative to control
[21] = biological target: Serine/threonine-protein kinase ULK2 (Homo sapiens, UniProt Q8IYT8); experiment: Binding affinity to ULK2 (unknown origin) assessed as dissociation constant
[22] = Cmax in male Sprague-Dawley rat at 5 mg/kg, iv measured for 24 hrs by LC-MS/MS analysis; format: ADME, organism-based; details: in vivo
Outline: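 Sprague-Dawley rats, single intravenous or oral dose. Parameters (half-life, AUC, bioavailability) reported in a supplementary table.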

[23] = Acute toxicity in wild-type mouse assessed as ratio of liver weight to body weight at 1 mg/kg,ip administrated twice daily for 7 days; format: organism-based; details: in vivo, 168 h, time 7 day
Outline: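 Wild-type mice underwent two-thirds partial hepatectomy with vehicle or 1 mg/kg i.p. twice per day, starting with a dose before surgery. Liver/body weight ratio was followed over postoperative days, n = 5; means ± SD.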

[24] = Acute toxicity in mouse assessed as increase in CK19-positive cells at 1 mg/kg,ip administrated once a daily for 3 weeks by H and E staining based immunohistochemical analysis relative to control; format: organism-based, Liver; details: in vivo, 504 h
Outline: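 Postnatal mice dosed from 10 days of age with vehicle or 1 mg/kg once per day for 21 days (3 weeks). Vehicle is 0.1% citric acid aqueous solution containing 20% Kolliphor HS 15. Liver sections stained with H&E and by IHC for CK19 and BrdU, with positive cells quantified (n = 3). Liver/body weight ratio recorded (n = 4). Values are means ± SD versus vehicle, Student's t test.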

Mus musculus = experiment: Protection against APAP induced liver injury in mouse assessed as decrease in ALT level at 1 mg/kg, ip administered at 2.5 hrs; format: functional, organism-based; details: Serum

Receptor-interacting serine/threonine-protein kinase 2 (Homo sapiens), sequence (O43353 whole entry): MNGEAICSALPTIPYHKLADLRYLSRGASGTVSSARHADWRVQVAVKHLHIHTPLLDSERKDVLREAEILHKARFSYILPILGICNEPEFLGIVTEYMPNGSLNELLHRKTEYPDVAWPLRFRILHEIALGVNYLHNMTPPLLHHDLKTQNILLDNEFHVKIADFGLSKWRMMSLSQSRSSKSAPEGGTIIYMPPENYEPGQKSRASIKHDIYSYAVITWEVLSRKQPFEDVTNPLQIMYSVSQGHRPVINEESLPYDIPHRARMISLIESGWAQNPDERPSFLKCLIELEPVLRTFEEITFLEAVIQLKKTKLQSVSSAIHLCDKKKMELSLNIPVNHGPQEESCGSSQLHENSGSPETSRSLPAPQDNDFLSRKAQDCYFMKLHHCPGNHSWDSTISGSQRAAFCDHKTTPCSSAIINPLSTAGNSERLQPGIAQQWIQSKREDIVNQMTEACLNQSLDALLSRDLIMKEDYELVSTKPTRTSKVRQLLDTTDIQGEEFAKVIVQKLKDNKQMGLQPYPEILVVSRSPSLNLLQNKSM
Mitogen-activated protein kinase kinase kinase 14 (Homo sapiens), sequence (Q99558 whole entry, looked up, canonical isoform): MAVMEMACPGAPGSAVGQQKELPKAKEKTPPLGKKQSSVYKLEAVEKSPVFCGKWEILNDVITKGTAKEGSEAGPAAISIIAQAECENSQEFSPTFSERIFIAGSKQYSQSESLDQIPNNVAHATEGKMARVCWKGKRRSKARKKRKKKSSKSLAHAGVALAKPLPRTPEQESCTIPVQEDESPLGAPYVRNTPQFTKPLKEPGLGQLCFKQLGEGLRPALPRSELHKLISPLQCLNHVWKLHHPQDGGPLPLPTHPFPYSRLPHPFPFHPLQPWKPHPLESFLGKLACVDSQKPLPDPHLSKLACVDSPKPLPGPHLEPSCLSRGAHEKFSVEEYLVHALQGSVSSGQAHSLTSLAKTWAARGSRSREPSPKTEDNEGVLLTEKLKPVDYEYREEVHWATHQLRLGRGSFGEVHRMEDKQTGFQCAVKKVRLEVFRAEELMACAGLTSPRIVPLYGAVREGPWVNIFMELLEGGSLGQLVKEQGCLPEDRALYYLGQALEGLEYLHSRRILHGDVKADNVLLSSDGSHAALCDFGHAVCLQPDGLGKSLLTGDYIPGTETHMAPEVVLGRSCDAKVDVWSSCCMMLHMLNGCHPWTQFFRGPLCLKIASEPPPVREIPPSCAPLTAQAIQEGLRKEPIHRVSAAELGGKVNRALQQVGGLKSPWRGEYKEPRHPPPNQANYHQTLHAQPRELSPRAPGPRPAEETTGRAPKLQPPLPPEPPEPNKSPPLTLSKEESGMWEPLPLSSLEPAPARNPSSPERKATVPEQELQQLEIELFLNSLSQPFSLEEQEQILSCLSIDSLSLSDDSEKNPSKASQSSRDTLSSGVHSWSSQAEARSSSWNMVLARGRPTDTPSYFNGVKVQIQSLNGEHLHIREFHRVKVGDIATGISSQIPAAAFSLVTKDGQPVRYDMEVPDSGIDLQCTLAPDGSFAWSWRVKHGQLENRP
Homeodomain-interacting protein kinase 4 (Homo sapiens), sequence (Q8NE63 whole entry): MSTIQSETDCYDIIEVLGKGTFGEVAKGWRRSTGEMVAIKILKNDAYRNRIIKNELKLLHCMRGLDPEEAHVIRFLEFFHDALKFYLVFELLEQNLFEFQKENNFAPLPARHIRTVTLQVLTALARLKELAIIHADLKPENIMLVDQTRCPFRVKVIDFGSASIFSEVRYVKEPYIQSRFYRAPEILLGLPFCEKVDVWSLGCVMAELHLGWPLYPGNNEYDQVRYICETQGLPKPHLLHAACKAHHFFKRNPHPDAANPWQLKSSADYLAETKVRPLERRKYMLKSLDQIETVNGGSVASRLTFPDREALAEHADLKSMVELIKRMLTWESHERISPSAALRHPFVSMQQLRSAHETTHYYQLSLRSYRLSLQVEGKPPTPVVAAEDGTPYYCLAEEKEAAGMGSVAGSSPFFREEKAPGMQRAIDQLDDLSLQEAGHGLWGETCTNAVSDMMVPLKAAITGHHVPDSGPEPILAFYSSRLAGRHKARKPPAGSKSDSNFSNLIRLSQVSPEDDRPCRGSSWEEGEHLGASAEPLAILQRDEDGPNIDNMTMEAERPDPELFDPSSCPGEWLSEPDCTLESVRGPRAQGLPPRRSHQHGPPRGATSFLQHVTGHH
Serine/threonine-protein kinase pim-2 (Homo sapiens), sequence (Q9P1W9 whole entry, looked up): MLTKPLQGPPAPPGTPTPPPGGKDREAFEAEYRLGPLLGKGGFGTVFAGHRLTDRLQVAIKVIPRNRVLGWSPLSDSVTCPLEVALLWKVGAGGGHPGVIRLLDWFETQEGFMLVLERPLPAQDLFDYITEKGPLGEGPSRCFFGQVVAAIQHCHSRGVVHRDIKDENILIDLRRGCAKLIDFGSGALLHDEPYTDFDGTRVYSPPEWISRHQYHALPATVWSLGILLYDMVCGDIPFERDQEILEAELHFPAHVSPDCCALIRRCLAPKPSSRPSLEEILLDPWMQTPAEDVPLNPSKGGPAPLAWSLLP
Serine/threonine-protein kinase Sgk2 (Homo sapiens), sequence (Q9HBY8 whole entry): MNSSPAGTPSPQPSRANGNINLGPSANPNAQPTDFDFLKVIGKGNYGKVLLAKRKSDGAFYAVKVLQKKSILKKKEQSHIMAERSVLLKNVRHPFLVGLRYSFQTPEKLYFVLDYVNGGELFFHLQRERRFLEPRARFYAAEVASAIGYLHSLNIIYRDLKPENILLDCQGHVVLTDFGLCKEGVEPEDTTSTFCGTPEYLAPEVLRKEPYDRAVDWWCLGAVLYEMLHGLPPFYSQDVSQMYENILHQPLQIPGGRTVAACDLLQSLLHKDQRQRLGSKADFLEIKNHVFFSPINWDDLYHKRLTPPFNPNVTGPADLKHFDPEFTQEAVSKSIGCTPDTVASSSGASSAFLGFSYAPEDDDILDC
Casein kinase I isoform gamma-2 (Homo sapiens), sequence (P78368 whole entry, looked up, canonical isoform): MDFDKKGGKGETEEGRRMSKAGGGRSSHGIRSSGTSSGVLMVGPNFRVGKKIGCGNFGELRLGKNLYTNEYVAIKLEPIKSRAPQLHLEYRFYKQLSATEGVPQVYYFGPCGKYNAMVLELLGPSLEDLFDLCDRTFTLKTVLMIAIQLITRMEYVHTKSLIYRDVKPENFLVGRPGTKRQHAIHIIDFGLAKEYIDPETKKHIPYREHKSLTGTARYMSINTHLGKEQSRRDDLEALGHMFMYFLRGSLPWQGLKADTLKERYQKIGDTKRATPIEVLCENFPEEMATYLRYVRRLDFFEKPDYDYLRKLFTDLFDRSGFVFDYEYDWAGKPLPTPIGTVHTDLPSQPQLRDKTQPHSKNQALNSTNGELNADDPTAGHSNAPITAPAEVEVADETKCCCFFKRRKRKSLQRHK
BMP-2-inducible protein kinase (Homo sapiens), sequence (Q9NSY1 whole entry, looked up): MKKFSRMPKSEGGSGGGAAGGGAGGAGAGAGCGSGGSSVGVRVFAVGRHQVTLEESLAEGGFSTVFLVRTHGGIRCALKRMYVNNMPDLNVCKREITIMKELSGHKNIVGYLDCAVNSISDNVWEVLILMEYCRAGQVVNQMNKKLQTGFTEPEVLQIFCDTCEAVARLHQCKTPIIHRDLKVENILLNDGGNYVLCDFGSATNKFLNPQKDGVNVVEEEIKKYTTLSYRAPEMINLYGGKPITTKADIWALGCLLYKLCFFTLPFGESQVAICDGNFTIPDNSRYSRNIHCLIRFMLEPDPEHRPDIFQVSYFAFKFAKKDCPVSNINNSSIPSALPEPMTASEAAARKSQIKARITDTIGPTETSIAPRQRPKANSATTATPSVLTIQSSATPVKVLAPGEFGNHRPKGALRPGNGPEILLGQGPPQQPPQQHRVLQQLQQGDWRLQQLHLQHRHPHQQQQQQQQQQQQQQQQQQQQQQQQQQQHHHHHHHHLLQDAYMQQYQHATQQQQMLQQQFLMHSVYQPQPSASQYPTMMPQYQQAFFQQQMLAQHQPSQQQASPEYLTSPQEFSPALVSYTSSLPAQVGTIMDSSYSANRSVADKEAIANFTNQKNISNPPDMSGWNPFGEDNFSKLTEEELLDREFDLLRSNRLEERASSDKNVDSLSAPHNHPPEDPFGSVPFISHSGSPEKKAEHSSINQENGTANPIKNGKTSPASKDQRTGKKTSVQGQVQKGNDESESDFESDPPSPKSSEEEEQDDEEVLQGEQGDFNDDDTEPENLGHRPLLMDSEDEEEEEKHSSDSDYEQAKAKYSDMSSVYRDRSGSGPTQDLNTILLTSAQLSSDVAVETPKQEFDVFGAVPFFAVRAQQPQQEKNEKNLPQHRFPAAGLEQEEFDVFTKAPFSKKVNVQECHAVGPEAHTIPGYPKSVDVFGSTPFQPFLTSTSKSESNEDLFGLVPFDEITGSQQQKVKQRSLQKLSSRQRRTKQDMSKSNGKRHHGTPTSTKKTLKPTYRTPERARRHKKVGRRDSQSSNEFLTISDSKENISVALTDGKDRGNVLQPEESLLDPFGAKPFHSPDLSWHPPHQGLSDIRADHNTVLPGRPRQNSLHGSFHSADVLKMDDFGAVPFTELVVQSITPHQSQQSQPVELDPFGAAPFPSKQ
Tyrosine-protein kinase CSK (Homo sapiens), sequence (P41240 2-450 limits assumed): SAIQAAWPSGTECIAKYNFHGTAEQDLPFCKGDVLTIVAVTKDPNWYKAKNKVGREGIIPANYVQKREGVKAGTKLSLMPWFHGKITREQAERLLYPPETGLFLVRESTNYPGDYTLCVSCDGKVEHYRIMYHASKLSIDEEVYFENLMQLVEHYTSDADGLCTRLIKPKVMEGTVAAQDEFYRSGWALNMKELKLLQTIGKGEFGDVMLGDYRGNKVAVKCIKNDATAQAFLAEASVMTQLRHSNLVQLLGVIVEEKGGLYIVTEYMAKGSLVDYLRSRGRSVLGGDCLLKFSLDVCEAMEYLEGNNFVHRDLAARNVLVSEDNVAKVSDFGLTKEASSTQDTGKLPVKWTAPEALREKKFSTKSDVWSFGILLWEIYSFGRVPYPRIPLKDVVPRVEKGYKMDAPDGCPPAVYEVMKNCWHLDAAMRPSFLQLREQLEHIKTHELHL

`CN1C(=O)c2sccc2N(C)c2nc(Nc3ccc(S(N)(=O)=O)cc3)ncc21` showed an Activity [1] of 100%, an Activity [2] of 95% and an Activity [3] of 100%. For the same compound, the Activity [4] was 93%, the Activity [5] was 92% and the Activity [6] was 100%. It also gave an Activity [7] of 73%, an Activity [8] of 94% and an Activity [9] of 100%. The Activity [10] was 94%, the Activity [11] was 66% and the Activity [12] was 97%. The Activity [13] was 58%, the Activity [14] was 23% and the Activity [15] was 100%. The Activity [16] was 100%, the Activity [17] was 91% and the Activity [18] was 100%. For the same compound, the Activity [19] was 95%, the Activity [20] was 82% and the pKd [21] was 7.46. The Cmax [22] was 1140 ng/mL, the Activity [23] was “Toxic” and the Activity [24] was 15%. For the same compound, the Activity (Mus musculus) was “Active”.
